Two compounds from ChEMBL document CHEMBL3232847, “Discovery of 6-phenylpyrimido[4,5-b][1,4]oxazines as potent and selective acyl CoA:diacylglycerol acyltransferase 1 (DGAT1) inhibitors with in vivo efficacy in rodents” (J Med Chem, 2014) can be followed below.

The term clearance denotes the volume of plasma or blood freed of the substance per unit of time. For orientation: bioavailability means the share of a dose that reaches the circulation, judged against a reference dose that is usually intravenous. What is called AUC is the area under the concentration-time curve, a measure of exposure. Broadly, the half-life is the time in which the quantity being followed falls by half.

Series [1] has as its system Rattus norvegicus. In words: Toxicity in Sprague-Dawley rat assessed as sebaceous gland atrophy at 30 to 100 mg/kg, po qd by 14-day multiple-dose toxicity study. It counts as organism-based. On the set-up: dose 30-100 mg/kg, route oral. The note with it: in vivo. An outline of the steps: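 Sprague−Dawley rats were dosed po once daily for 14 days. Clinical and histopathological findings were assessed, and plasma AUC was recorded for each dose.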

A short description of series [2]: Clearance in Sprague-Dawley rat at 0.7 mg/kg, iv. It counts as ADME, organism-based. On the set-up: dose 0.7 mg/kg, route intravenous. The note with it: in vivo.
Series [3] is described as follows: Oral bioavailability in Sprague-Dawley rat at 5 mg/kg. To be noted: in vivo. The format is ADME, organism-based.
Series [4] is described as follows: AUC in cynomolgus monkey at 10 mg/kg/day, po qd. It counts as ADME, organism-based, Macaca fascicularis. More on the design: route oral. The note with it: plasma. An outline of the steps: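 Cynomolgus monkeys dosed orally once daily at 10 or 30 mg/kg for 21 days in a multiple-dose toxicity study. Plasma AUC was reported, with ALT/AST levels, QTc intervals and clinical and histopathological findings monitored.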

Series [5] in a line: Half life in beagle dog at 0.2 mg/kg, iv. It counts as ADME, organism-based, Canis lupus familiaris. More on the design: dose 0.2 mg/kg, route intravenous. The note with it: in vivo.
Series [6] is described as follows: AUC in CD1 mouse at 0.3 mg/kg, po. It counts as ADME, organism-based. On the set-up: dose 0.3 mg/kg, route oral. The note with it: plasma.
Series [7] has as its system Mus musculus. In words: Reduction in plasma triglyceride level in C57BL/6J mouse at 0.1 mg/kg, po treated 30 mins prior to olive oil administration measured 3 hrs post olive oil administration relative to vehicle-treated control. It counts as functional. More on the design: scale not given: the % may be the effect or the level left. An outline of the steps: (§1)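 Animals received vehicle or compound by oral gavage, then olive oil (5 mL/kg) by oral gavage 30 min later. Plasma triglycerides were measured before dosing and 3 h after the oil. The read-out was the change in TG from pre-dose, compared with vehicle-treated animals.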

Series [8] in a line: AUC in Sprague-Dawley rat at 30 mg/kg, po qd. It counts as ADME, organism-based. On the set-up: dose 30 mg/kg, route oral. The note with it: plasma. An outline of the steps: (§2)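 Sprague-Dawley rats dosed orally once daily for 14 days in a multiple-dose toxicity study at 10, 30 or 100 mg/kg. Plasma exposure was reported as AUC, and clinical and histopathological findings were recorded.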

Series [9] is described as follows: AUC in Sprague-Dawley rat at 100 mg/kg, po qd. The format is ADME, organism-based. More on the design: dose 100 mg/kg, route oral. The note with it: plasma. An outline of the steps: as §2
Series [10] is described as follows: Oral bioavailability in beagle dog at 2 mg/kg. The note with it: in vivo. The format is ADME, organism-based, Canis lupus familiaris.
Series [11] can be described thus: Volume of distribution at steady state in cynomolgus monkey at 0.5 mg/kg, iv. The format is ADME, organism-based, Macaca fascicularis. On the set-up: dose 0.5 mg/kg, route intravenous. The note with it: in vivo, read-out: Vdss.
The nature of series [12]: Volume of distribution at steady state in Sprague-Dawley rat at 0.7 mg/kg, iv. It counts as ADME, organism-based. More on the design: dose 0.7 mg/kg, route intravenous. The note with it: in vivo, read-out: Vdss.
Series [13] in a line: Drug metabolism in cynomolgus monkey liver S9 fraction assessed as 2-hydroxy compound formation by MS/MS analysis. The format is ADME, subcellular, Macaca fascicularis.
Series [14] in a line: Half life in rhesus monkey at 0.2 mg/kg, iv. The format is ADME, organism-based, Macaca mulatta. On the set-up: dose 0.2 mg/kg, route intravenous. The note with it: in vivo.
In series [15] the target is T1, Sterol O-acyltransferase 2 (Homo sapiens) (UniProt O75908).
T1 sequence (whole entry): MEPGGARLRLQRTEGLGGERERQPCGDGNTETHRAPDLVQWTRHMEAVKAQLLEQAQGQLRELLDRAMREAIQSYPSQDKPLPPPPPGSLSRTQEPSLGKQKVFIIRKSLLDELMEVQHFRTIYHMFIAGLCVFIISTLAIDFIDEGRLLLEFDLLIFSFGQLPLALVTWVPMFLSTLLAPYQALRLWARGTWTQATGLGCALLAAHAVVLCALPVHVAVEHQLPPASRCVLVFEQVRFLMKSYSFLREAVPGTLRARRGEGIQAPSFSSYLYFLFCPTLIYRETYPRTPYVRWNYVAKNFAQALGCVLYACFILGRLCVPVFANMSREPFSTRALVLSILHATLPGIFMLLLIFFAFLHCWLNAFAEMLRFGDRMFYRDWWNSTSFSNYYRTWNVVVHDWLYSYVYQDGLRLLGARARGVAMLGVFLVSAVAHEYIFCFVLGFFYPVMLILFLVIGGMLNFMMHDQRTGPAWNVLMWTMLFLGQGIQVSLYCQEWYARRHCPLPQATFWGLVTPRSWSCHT
In words: Inhibition of human full-length flag-tagged ACAT2 expressed in baculovirus infected insect cells using [14C]palmitoyl CoA as substrate up to 10 uM after 10 mins by scintillation counting.

Series [16] can be described thus: AUC in Sprague-Dawley rat at 100 mg/kg, po. It counts as ADME, organism-based. On the set-up: dose 100 mg/kg, route oral. To be noted: plasma.
The subject of series [17] is Rattus norvegicus. In words: Reduction in plasma triglyceride level in Sprague-Dawley rat at 1 mg/kg, po treated 30 mins prior to olive oil administration measured 3 hrs post olive oil administration relative to vehicle-treated control. It counts as functional. On the set-up: scale not given: the % may be the effect or the level left. An outline of the steps: as §1

Series [18] has as its system Mus musculus. In words: Reduction in plasma triglyceride level in C57BL/6J mouse at 0.3 mg/kg, po treated 30 mins prior to olive oil administration measured 3 hrs post olive oil administration relative to vehicle-treated control. It counts as functional. More on the design: scale not given: the % may be the effect or the level left. An outline of the steps: as §1
A short description of series [19]: AUC in beagle dog at 5 mg/kg, po. The format is ADME, organism-based, Canis lupus familiaris. On the set-up: dose 5 mg/kg, route oral. To be noted: plasma.
Series [20] is described as follows: Half life in Sprague-Dawley rat at 1 mg/kg, iv. To be noted: in vivo. It counts as ADME, organism-based. More on the design: dose 1 mg/kg, route intravenous.
A short description of series [21]: Oral bioavailability in Sprague-Dawley rat at 2 mg/kg. The format is ADME, organism-based. The note with it: in vivo.
The nature of series [22]: AUC in Sprague-Dawley rat at 30 mg/kg, po. It counts as ADME, organism-based. More on the design: dose 30 mg/kg, route oral. To be noted: plasma.
Series [23] in a line: AUC in Sprague-Dawley rat at 2 mg/kg, po. It counts as ADME, organism-based. More on the design: dose 2 mg/kg, route oral. To be noted: plasma.
Series [24] in a line: Volume of distribution at steady state in beagle dog at 0.5 mg/kg, iv. The format is ADME, organism-based, Canis lupus familiaris. On the set-up: dose 0.5 mg/kg, route intravenous. The note with it: in vivo, read-out: Vdss.
Series [25] deals with Rattus norvegicus. The series can be described thus: Reduction in plasma triglyceride level in po dosed Sprague-Dawley rat compound treated 30 mins prior to olive oil administration measured 3 hrs post olive oil administration relative to vehicle-treated control. The format is functional, organism-based. Put shortly:
as §1

The source made the active and inactive calls. The rule behind the calls is not given here.

Take `CC1(C)Oc2nc(C(F)(F)F)nc(N)c2N=C1c1ccc2c(c1)CC[C@]21CC[C@@H](CC(=O)O)CC1`: the Activity result with Rattus norvegicus [1] is “Toxic”; with Mus musculus [7], 99.7%. The clearance in [2] was 0.21 L/h/kg. Also, the bioavailability in series [3] turned out to be 98%; in series [10], 22%. The AUC worked out at 607 µM·h in series [4], 0.341 µg·h/mL in series [6], 78 µM·h in series [8] and 677 µM·h in series [9]. This compound also showed a half-life in [5] of 1.1 h. For the same compound, the figures for the Vd in [11] and in series [12] were 0.44 L/kg and 1.1 L/kg, respectively.
Take `CC1(C)Oc2ncnc(N)c2N=C1c1ccc([C@H]2CC[C@H](CC(=O)O)CC2)cc1`: in series [13], the Drug metabolism entry is recorded as “metabolite_detected”. Further, the half-life is 1.8 h in series [14] and 1.7 h in series [20]. Also, the inhibition result in series [15] was “inactive”. Further, the AUC in series [16] was determined as 3750 µM·h; in [19], 4.72 µg·h/mL; in series [22], 913 µM·h; in series [23] it was 1.01 µg·h/mL. In addition, the Activity in the series on Rattus norvegicus [17] was 110%; in the series with Mus musculus [18], 93%; with Rattus norvegicus [25], “Dose-dependent effect”. The bioavailability in series [21] is 30%. The Vd in series [24] was found to be 1.9 L/kg.
